# Results: ChEMBL document CHEMBL1124180, “Asymmetric synthesis and properties of the enantiomers of the antibacterial agent 7-(3-aminopyrrolidin-1-yl)-1-(2,4-difluorophenyl)-1,4-dihydro-6- fluoro-4-oxo-1,8-naphthyridine-3-carboxylic acid hydrochloride” (J Med Chem, 1988)
# Tests used:
# Pseudomonas aeruginosa [1] = assay: In vitro activity against Pseudomonas aeruginosa (K799/WT).; type: functional
# Summary of the method: (§1)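 MIC determined by agar dilution on brain-heart infusion agar under aerobic conditions.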
# Escherichia coli [2] = assay: In vitro activity against Escherichia coli (KNK437); type: functional
# Summary of the method: (§2)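 MIC for aerobic bacteria, measured on brain-heart infusion agar.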
# Klebsiella pneumoniae = assay: In vitro activity against Klebsiella pneumoniae (ATCC 8045).; type: functional; summary of the method: as §1
# Escherichia coli [3] = assay: In vitro activity against Escherichia coli Juhl; type: functional; summary of the method: as §2
# Cutibacterium acnes = assay: In vitro activity against Propionibacterium acnes (132); type: functional
# Summary of the method: (§3)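 MIC determined under anaerobic conditions on Wilkins-Chalgren agar.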
# Staphylococcus aureus [4] = assay: In vitro activity against Staphylococcus aureus(CMX 553); type: functional; summary of the method: as §1
# Staphylococcus aureus [5] = assay: In vitro activity against Staphylococcus aureus(45 RAR2); type: functional; summary of the method: as §1
# Staphylococcus aureus [6] = assay: In vitro activity against Staphylococcus aureus(CMX 686B); type: functional; summary of the method: as §1
# Providencia stuartii = assay: In vitro activity against Providencia stuartii (CMX 640); type: functional; summary of the method: as §1
# Bacteroides fragilis [7] = assay: In vitro activity against Bacteroides fragilis (SFM2975-7); type: functional; summary of the method: as §3
# Clostridium perfringens [8] = assay: In vitro activity against Clostridium perfringens (SFBC 2026); type: functional
# Summary of the method: (§4)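 MIC for anaerobic bacteria, measured on Wilkins-Chalgren agar.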
# Bacteroides fragilis [9] = assay: In vitro activity against Bacteroides fragilis (UC-2); type: functional; summary of the method: as §3
# Pseudomonas aeruginosa [10] = assay: In vitro activity against Pseudomonas aeruginosa (BMH10); type: functional; summary of the method: as §1
# Streptococcus pyogenes [11] = assay: In vitro activity against Streptococcus pyogenes (2548 INDUC).; type: functional; summary of the method: as §1
# Phocaeicola vulgatus [12] = assay: In vitro activity against Bacteroides vulgatus(SFBC 2375); type: functional; summary of the method: as §3
# [13] = system: Peptostreptococcus anaerobius; assay: In vitro activity against Peptostreptococcus anaerobius (ATCC 27337); type: functional; summary of the method: as §3
# Hoylesella loescheii = assay: In vitro activity against Bacteroides loescheii (ATCC 15930).; type: functional; summary of the method: as §3
# Mus musculus [14] = assay: In vivo activity against Staphylococcus aureus NCTC 10649, administered po( each compound tested at 3 doses with 10 animals); type: functional
# Summary of the method: (§5)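 Mice were challenged intraperitoneally with the organism. The compound was given orally as a total dose split into equal portions at 1 and 5 h post-infection. Three doses were used, with 10 animals per dose.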
# Enterococcus faecium = assay: In vitro activity against Enterococcus faecium (ATCC 8043).; type: functional; summary of the method: as §1
# Mus musculus [15] = assay: In vivo activity against Pseudomonas aeruginosa A5007 (100X LD50), administered sc( each compound tested at 3 doses with 10 animals); type: functional
# Summary of the method: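 Mice were challenged intraperitoneally with the organism. The compound was given subcutaneously as a total dose split into equal portions at 1 and 5 h post-infection. Three doses were used, with 10 animals per dose.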
# Clostridium perfringens [16] = assay: In vitro activity against Clostridium perfringens (788); type: functional; summary of the method: as §4
# Streptococcus pyogenes [17] = assay: In vitro activity against Streptococcus pyogenes(930 CONST).; type: functional; summary of the method: as §1
# Pseudomonas aeruginosa [18] = assay: In vitro activity against Pseudomonas aeruginosa (A5007).; type: functional; summary of the method: as §1
# Escherichia coli [19] = assay: In vitro activity against Escherichia coli (H560); type: functional; summary of the method: as §2
# Escherichia coli [20] = assay: In vitro activity against Escherichia coli (SS).; type: functional; summary of the method: as §2
# Staphylococcus aureus [21] = assay: In vitro activity against Staphylococcus aureus(45); type: functional; summary of the method: as §1
# [22] = system: Bacteroides thetaiotaomicron; assay: In vitro activity against Bacteroides thetaiotaomicron (106); type: functional; summary of the method: as §3
# Mus musculus [23] = assay: In vivo activity against Pseudomonas aeruginosa A5007 (100X LD50), administered po( each compound tested at 3 doses with 10 animals); type: functional; summary of the method: as §5
# Thomasclavelia ramosa = assay: In vitro activity against Clostridium romosum (7); type: functional
# [24] = system: Peptoniphilus asaccharolyticus; assay: In vitro activity against Peptococcus asaccharolyticus (ATCC 14963).; type: functional; summary of the method: as §3
# Clostridioides difficile = assay: In vitro activity against Clostridium difficile (ATCC 9689); type: functional
# Burkholderia cepacia = assay: In vitro activity against Pseudomonas cepacia (296I); type: functional; summary of the method: as §1
# Staphylococcus aureus [25] = assay: In vitro activity against Staphylococcus aureus (A5177); type: functional; summary of the method: as §1
# Bacteroides fragilis [26] = assay: In vitro activity against Bacteroides fragilis (SFM2906A); type: functional; summary of the method: as §3
# Parvimonas micra = assay: In vitro activity against Peptostreptococcus micros (ATCC 33270); type: functional; summary of the method: as §3
# Phocaeicola vulgatus [27] = assay: In vitro activity against Bacteroides vulgatus(792); type: functional; summary of the method: as §3
# [28] = Solubility in aqueous media 0.15 N sulfate, pH 5.4; type: physicochemical; settings: read-out: S
smiles,measurement,setting,value
Cl.N[C@H]1CCN(c2nc3c(cc2F)c(=O)c(C(=O)O)cn3-c2ccc(F)cc2F)C1,MIC,Pseudomonas aeruginosa [1],0.1 µg/mL
same,MIC,Escherichia coli [2],0.1 µg/mL
same,MIC,Klebsiella pneumoniae,0.01 µg/mL
same,MIC,Escherichia coli [3],0.02 µg/mL
same,MIC,Cutibacterium acnes,2 µg/mL
same,MIC,Staphylococcus aureus [4],0.05 µg/mL
same,MIC,Staphylococcus aureus [5],0.05 µg/mL
same,MIC,Staphylococcus aureus [6],0.05 µg/mL
same,MIC,Providencia stuartii,1.56 µg/mL
same,MIC,Bacteroides fragilis [7],0.5 µg/mL
same,MIC,Clostridium perfringens [8],0.12 µg/mL
same,MIC,Bacteroides fragilis [9],0.25 µg/mL
same,MIC,Pseudomonas aeruginosa [10],0.05 µg/mL
same,MIC,Streptococcus pyogenes [11],0.1 µg/mL
same,MIC,Phocaeicola vulgatus [12],0.25 µg/mL
same,MIC,[13],0.12 µg/mL
same,MIC,Hoylesella loescheii,1 µg/mL
same,ED50,Mus musculus [14],0.8 mg/kg
same,MIC,Enterococcus faecium,0.1 µg/mL
same,ED50,Mus musculus [15],19.1 mg/kg
same,MIC,Clostridium perfringens [16],0.12 µg/mL
same,MIC,Streptococcus pyogenes [17],0.1 µg/mL
same,MIC,Pseudomonas aeruginosa [18],0.1 µg/mL
same,MIC,Escherichia coli [19],0.01 µg/mL
same,MIC,Escherichia coli [20],0.002 µg/mL
same,MIC,Staphylococcus aureus [21],0.1 µg/mL
same,MIC,[22],0.5 µg/mL
same,ED50,Mus musculus [23],11.5 mg/kg
same,MIC,Thomasclavelia ramosa,0.5 µg/mL
same,MIC,[24],0.12 µg/mL
same,MIC,Clostridioides difficile,1 µg/mL
same,MIC,Burkholderia cepacia,3.1 µg/mL
same,MIC,Staphylococcus aureus [25],0.05 µg/mL
same,MIC,Bacteroides fragilis [26],0.25 µg/mL
same,MIC,Parvimonas micra,0.06 µg/mL
same,MIC,Phocaeicola vulgatus [27],0.5 µg/mL
same,solubility,[28],8.7 µg/mL
